Experiment [1] has as its system Mycobacterium tuberculosis. As to the kind of experiment: Antimicrobial activity against Mycobacterium tuberculosis. The class given is functional.
The test system of experiment [2] is Mycolicibacterium smegmatis. As to the kind of experiment: Antimicrobial activity against Mycobacterium smegmatis. It is filed as functional.
Experiment [3] relates to OVCAR-3. As to the kind of experiment: Inhibition of ATP synthase mediated ATP production in human OVCAR3 cells. It is filed as cell-based. In short, it runs like this:
(§1)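 OVCAR3 cells were grown in DMEM with 10% FBS and penicillin-streptomycin. Isolated mitochondria (250 μg/ml) and sonicated submitochondrial particles without outer membrane (150 μg/ml) were incubated 1 h at 25°C with compound and an ADP-regenerating system. ATP formed was quantified spectrophotometrically from glucose-6-phosphate oxidation with NADP+. Controls were DCCD 5 μM and oligomycin 1 μM.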

Experiment [4] deals with OVCAR-3. The experiment can be described thus: Inhibition of ATP synthase mediated ATP production in human OVCAR3 cells at 200 uM. It is filed as cell-based. In short, it runs like this: as §1
The test system of experiment [5] is OVCAR-3. As to the kind of experiment: Inhibition of ATP synthase mediated ATP production in human OVCAR3 cells at 5 uM. It is filed as cell-based. In short, it runs like this:
as §1

Experiment [6] relates to OVCAR-3. As to the kind of experiment: Inhibition of ATP synthase mediated ATP production in human OVCAR3 cells at 1 uM. It is filed as cell-based. In short, it runs like this: as §1
Experiment [7] concerns the target T1, Putative uncharacterized protein atpE (Mycolicibacterium smegmatis, UniProt Q5TIX5). As to the kind of experiment: Inhibition of Mycobacterium smegmatis MC2 155 ATP synthase subunit c-mediated ATP production. A digest of the protocol:
(§2)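 Inverted membrane vesicles from M. smegmatis mc²155 incubated with compound at 25°C for 1 h with an ADP-regenerating system. ATP formed was quantified spectrophotometrically by following glucose-6-phosphate oxidation with NADP+. Controls were DCCD (100 μM) and oligomycin (1 μM). IC50 taken from the concentration-response of ATP synthesis.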

Experiment [8] deals with T1, Putative uncharacterized protein atpE. As to the kind of experiment: Inhibition of Mycobacterium smegmatis MC2 155 ATP synthase subunit c-mediated ATP production at 100 nM. In short, it runs like this:
as §2

Experiment [9] is described as follows: Inhibition of human ATP synthase mediated ATP production at 100 nM. A digest of the protocol:
as §1

Experiment [10] is filed under the species Mus musculus. The experiment can be described thus: Inhibition of ATP synthase in M18 mouse liver mitochondria assessed as effect on oxygen consumption at 175 uM. A digest of the protocol: (§3)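 Mitochondria freshly isolated from M18 mouse liver or bovine heart. Oxygen was read by Clark electrode at 37°C in 20 mM Tris-HCl pH 7.3, 85 mM KCl, 5 mM KH2PO4, 2.3 mM MgCl2, 25 mM creatine and 25 mM phosphocreatine, with an ADP-regenerating system. Succinate energised the membrane; rotenone blocked complex I. Inhibition was taken as the fall in state III O2 rate. Oligomycin 0.6 μM served as control. Mean±SD of three independent experiments.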

Experiment [11] is filed under the species Bos taurus. As to the kind of experiment: Inhibition of ATP synthase in bovine heart mitochondria assessed as effect on oxygen consumption at 175 uM. A digest of the protocol: as §3
Experiment [12] is filed under the species Mus musculus. As to the kind of experiment: Inhibition of ATP synthase in M18 mouse liver mitochondria assessed as inhibition of oxygen consumption. In short, it runs like this: as §3
The species entered for experiment [13] is Bos taurus. The experiment can be described thus: Inhibition of ATP synthase in bovine heart mitochondria assessed as inhibition of oxygen consumption. To be noted: concentration not given here. In short, it runs like this:
as §3

The MIC is the smallest concentration in the dilution series that meets the test's criterion for growth inhibition. Read a low MIC as greater potency. The term inhibition denotes the drop in the measured response relative to a control, in per cent. As a reminder, the IC50 is the concentration that gives 50% inhibition.

Molecules are shown by their SMILES. Values after ≈ are worked out from the molar mass of the structure shown. Active and inactive are the calls of the source.

T1 sequence (Q5TIX5 whole entry): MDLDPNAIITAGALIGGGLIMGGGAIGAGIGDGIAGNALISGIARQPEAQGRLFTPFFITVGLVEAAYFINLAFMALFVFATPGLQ

Turning to `COc1nc2ccc(Br)cc2cc1[C@@H](c1ccccc1)[C@@](O)(CCN(C)C)c1cccc2ccccc12` [BEDAQUILINE], the minimum inhibitory concentration (MIC) came to 0.03 µM (≈ 0.0167 µg/mL) in [1] and 0.015 µM (≈ 0.00833 µg/mL) in experiment [2]. The inhibition result in experiment [3], in experiment [10] and in experiment [11] was “inactive” throughout. Besides, the inhibition is 35% in [4]; > 90% in experiment [5]; > 90% in [6]; > 80% in experiment [12]; > 50% in [13]. Besides, the IC50 in [7] is 10 nM; in experiment [8], 10 nM; in experiment [9], > 200000 nM.

(Values after ChEMBL document CHEMBL1629639, “Selectivity of TMC207 towards mycobacterial ATP synthase compared with that towards the eukaryotic homologue” (Antimicrob Agents Chemother, 2009).)
